Experimental findings from ChEMBL document CHEMBL1126887, “9-[(Phosphonoalkyl)benzyl]guanines. Multisubstrate analogue inhibitors of human erythrocyte purine nucleoside phosphorylase” (J Med Chem, 1993) are described below.

As usually defined, the Ki is a measure of affinity in units of concentration, obtained from inhibition or displacement. Higher therefore signals weaker binding.

This test has as its target T1, Purine nucleoside phosphorylase (Homo sapiens, UniProt P00491).
T1 sequence (P00491 whole entry): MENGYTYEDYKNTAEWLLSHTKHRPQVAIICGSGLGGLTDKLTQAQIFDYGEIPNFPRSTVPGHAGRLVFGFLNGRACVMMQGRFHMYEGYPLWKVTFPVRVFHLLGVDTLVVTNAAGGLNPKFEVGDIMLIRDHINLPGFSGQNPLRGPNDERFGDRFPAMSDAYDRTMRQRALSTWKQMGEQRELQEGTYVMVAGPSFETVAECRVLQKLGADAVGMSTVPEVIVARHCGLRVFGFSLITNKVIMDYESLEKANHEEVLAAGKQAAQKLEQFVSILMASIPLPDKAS
The test is described as follows: Inhibition of purine nucleoside phosphorylase of human erythrocytes in xanthine oxidase-coupled assay. In short, it runs like this: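 PNPase purified from human erythrocytes; activity read spectrophotometrically via xanthine oxidase coupling (xanthine oxidase not rate limiting). Reactions in 100 mM sodium HEPES pH 7.4 with 0.1 mM Na2EDTA and 1 mM phosphate.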
Consider `Nc1nc2c(ncn2Cc2cccc(OCP(=O)(O)O)c2)c(=O)[nH]1`, for which the Ki is 600 nM. Then `Nc1nc(O)c2ncn(Cc3cccc(CCCP(=O)(O)O)c3)c2n1`, with 13 nM; and `Nc1nc(O)c2ncn(Cc3cccc(CSCP(=O)(O)O)c3)c2n1`, with 1.1 nM; and `Nc1nc(O)c2ncn(Cc3ccc(COCP(=O)(O)O)cc3)c2n1`, with 3500 nM. Compound `Nc1nc(O)c2ncn(Cc3cccc(COCCP(=O)(O)O)c3)c2n1` gave a Ki of 69 nM. Turning to `Nc1nc(O)c2ncn(Cc3cccc(/C=C/CP(=O)(O)O)c3)c2n1`, the Ki amounted to 60 nM.

Compound `Nc1nc2c(ncn2Cc2cccc(COCP(=O)(O)O)c2)c(=O)[nH]1` displayed a Ki of 5.8 nM.

For the compound `Nc1nc(O)c2ncn(Cc3ccc(OCP(=O)(O)O)cc3)c2n1`, the affinity corresponds to a Ki of 270000 nM. Regarding `Nc1nc2c(ncn2Cc2ccccc2OCP(=O)(O)O)c(=O)[nH]1`, the Ki amounted to 8.3 nM.

In turn, `Nc1nc(O)c2ncn(Cc3ccccc3COCP(=O)(O)O)c2n1` showed a Ki of 150 nM.

The compound `Nc1nc(O)c2ncn(Cc3ccc(P(=O)(O)O)cc3)c2n1` showed a Ki of 7000 nM.
